# Assay outcomes: PubChem, Sanford-Burnham Center for Chemical Genomics
# bIAP activator: increases bovine intestinal alkaline phosphatase activity. purified bovine IAP, CDP-star luminescence, 30 min; hits give high values; fold of DMSO-control signal, blank-subtracted. activation factor at 20 µM. 200,000 tested, 0.17% active. AID 1016;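 active means activation factor of 2 or more at 20 µM, a signal rise over negative controls twice the positive control's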
# mIAP activ: mouse IAP activation; muIAP, CDP-Star luminescence, 30 min; hits give high values; 1 = vehicle-only enzyme signal, 0 = enzyme-free wells; activation factor at 10 µM; 330,000 tested, 0.24% active; AID 2805;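 active means activation factor of at least 2 at 20 µM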
#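 Assay system: mouse IAP enzyme; reagent: chemiluminescent substrate CDP-Star; dosing: test compounds delivered from DMSO solution; schedule: 30 min at room temperature; measured by: luminescence from enzymatic CDP-Star hydrolysis; controls: DMSO-only wells and no-enzyme negative control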
# mIAP inh: mouse IAP inhibition; purified mouse IAP, CDP-Star luminescence, 30 min; inhibition, % at 10 µM; 330,000 tested, 0.2% active; AID 2806;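 active means inhibition of at least 40% at 10 µM in the primary screen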
# bIAP inh: intestinal alkaline phosphatase (bovine) inhibition; AID 1019; purified bovine IAP, CDP-star luminescence, 30 min; inhibition, % at 20 µM; 190,000 tested, under 10 active;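 active means over 50% inhibition of intestinal alkaline phosphatase at 20 µM in the single-dose screen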
#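 Incubation: 30 min reaction at room temperature / Material: purified bovine intestinal alkaline phosphatase (IAP) enzyme / Input: enzyme at 1/65,000,000 dilution / Dosing: 20 µM single dose / Signal: CDP-star luminescence signal / Reagent: CDP-star chemiluminescent phosphatase substrate, 30 µM final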
# hIAP activ: increases human intestinal alkaline phosphatase activity; 330,000 tested, 0.16% active; purified human IAP, CDP-Star luminescence, 30 min; hits give high values; 1 = vehicle-only enzyme, 0 = enzyme-free background; AID 2524; activation factor at 10 µM; P09923;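 active means activation factor of the enzyme at least 2-fold when tested at 20 µM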
# Target sequence (P09923 whole entry, looked up): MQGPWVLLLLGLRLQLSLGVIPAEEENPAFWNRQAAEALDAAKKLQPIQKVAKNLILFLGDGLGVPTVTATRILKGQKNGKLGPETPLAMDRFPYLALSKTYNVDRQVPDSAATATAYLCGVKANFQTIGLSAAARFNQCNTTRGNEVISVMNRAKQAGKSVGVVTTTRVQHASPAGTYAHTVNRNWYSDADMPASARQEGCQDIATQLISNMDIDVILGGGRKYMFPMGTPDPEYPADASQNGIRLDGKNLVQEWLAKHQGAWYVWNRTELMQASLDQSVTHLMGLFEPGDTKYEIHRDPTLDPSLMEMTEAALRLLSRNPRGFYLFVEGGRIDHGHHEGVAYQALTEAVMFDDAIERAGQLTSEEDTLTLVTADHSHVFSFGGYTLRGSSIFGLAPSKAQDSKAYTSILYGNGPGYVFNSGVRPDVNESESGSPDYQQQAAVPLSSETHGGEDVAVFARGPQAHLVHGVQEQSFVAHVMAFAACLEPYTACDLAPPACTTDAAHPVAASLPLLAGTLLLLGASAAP
# hIAP block: blocks human intestinal alkaline phosphatase; purified IAP, CDP-Star luminescence, 30 min; inhibition, % at 10 µM; 330,000 tested, 0.12% active;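 active means inhibition reaching a set limit with compound at 10 µM in the primary screen, cut at about 35% in these data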
# mIAP inh confirm: mouse IAP inhibition confirmation; shares compounds with mIAP inh; 11,000 tested, 4.7% active; purified mouse IAP, CDP-Star luminescence, 30 min; inhibition, % at 10 µM;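 active means inhibition of at least 40% at 10 µM in either of the two replicates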
# A number is an active result; . = inactive; / = no result shown. The list is not random: actives were taken first. Their share in the collection is about 0.77%.
SMILES,bIAP activator,mIAP activ,mIAP inh,bIAP inh,hIAP activ,hIAP block,mIAP inh confirm
Cn1c(CCN2CCCCC2)nc2cc(NC(=O)NC3CCCCC3)ccc21,.,.,.,.,.,.,/
CCN(Cc1ccccc1)C(c1cc2cc(C)ccc2[nH]c1=O)c1nnnn1CCOC (centres undefined),.,.,56.4,.,.,.,57.4
CS(=O)c1ccccc1COC(=O)Nc1cccc(Cl)c1 (centres undefined),.,.,.,.,.,.,/
COc1ccc(OC)c(S(=O)(=O)Nc2ccc(O)c(Sc3ncn[nH]3)c2)c1,.,.,49.7,.,.,.,51.9
Cc1c(Cl)cccc1NC(=O)Cn1nc(C)n2cccc2c1=O,/,.,.,/,.,.,/
C=CCN(c1ccccc1)S(=O)(=O)c1cccc(C(=O)NCC2CCCO2)c1 (centres undefined),/,.,.,/,.,.,/
N#Cc1c(N)sc2c1CCCCCC2,.,.,.,.,.,.,/
COc1ccc(-c2csc(NC(=S)NC(=O)c3ccccc3)n2)cc1Br,/,.,.,/,.,.,/
COc1cc(-c2nnc(SCc3cc(=O)oc4cc(O)c(O)cc34)o2)cc(OC)c1OC,.,.,69.4,.,.,.,73.4
C#CCOCCOCCOCCNc1nc(N2CCN(C(=O)CCCCCCCCCCNC(=O)[C@H](CO)n3cc(CCCSC)nn3)CC2)nc(N2CCN(C(=O)CCCCCCCCCCNC(=O)[C@H](CCCN=C(N)N)n3cc(C[C@@H](C)CC)nn3)CC2)n1,/,2.6,.,/,.,.,.
NS(=O)(=O)c1ccc(NC(=S)NC(=O)/C=C/c2ccco2)cc1,.,.,90.8,.,.,.,77.3
COc1ccc(Br)cc1/C=N/NC(=O)C(c1ccncc1)N1CCOCC1 (centres undefined),.,.,.,.,.,.,/
C[C@H](CO)N1C[C@H](C)[C@@H](CN(C)C)Oc2c(NS(=O)(=O)c3ccccc3)cccc2C1=O,/,.,.,/,.,.,/
CCOC(=O)Cc1nnc2c(Nc3ccc(Cl)cc3)nc3nonc3n12,.,.,.,.,.,.,37
COC(=O)/C=C1/C(=O)N/C(=N\c2nc(C)cc(C)n2)N1c1ccc(OC)cc1,.,.,.,.,.,.,/
CC(=O)C1=C(C)NC(SCC(=O)c2cc(Cl)ccc2Cl)=C(C#N)C1c1ccco1 (centres undefined),.,.,.,.,.,.,/
O=C(O)c1ccccc1-c1ccc(/C=c2\sc3nc4cc(Br)cnc4n3c2=O)o1,.,.,78.2,.,.,.,74.6
CCOc1ccc(C(=O)NCC2CCN(CC3CCCCC3)CC2)cc1,/,.,.,/,.,.,/
O=C(Nc1nc(-c2ccco2)c(-c2ccco2)s1)C1CC(=O)N(c2ccc3c(c2)OCCO3)C1 (centres undefined),.,.,54.0,.,.,.,69.0
COc1ccc(CN2CC[C@H]3C=CC[C@@H](C(=O)Nc4ccc(Cl)c(C(F)(F)F)c4)[C@H]3C2=O)cc1OC,/,2.1,.,/,.,.,.
CC(NCC(=O)Nc1cc(S(=O)(=O)N2CCOCC2)ccc1N1CCOCC1)c1ccco1 (centres undefined),/,.,.,/,.,.,/
COCCn1c(C)cc(/C=C2/SC(=O)N(CC(=O)N3CCCC3)C2=O)c1C,/,.,.,/,.,.,/
C#CCOCCOCCOCCNc1nc(N2CCN(C(=O)CCCCCCCCCCNC(=O)[C@H]([C@@H](C)CC)n3cc(CCCCN=C(N)N)nn3)CC2)nc(N2CCN(C(=O)CCCCCCCCCCNC(=O)[C@H](CCCCN)n3cc(C)nn3)CC2)n1,/,2.8,.,/,.,.,.
CCCCCOc1ccc(C(=O)CCC(=O)NNC(=O)c2ccncc2)cc1,/,2.8,.,/,.,.,.
CNC(=S)NNC(=O)c1cccn(Cc2ccc(Cl)c(Cl)c2)c1=O,.,.,.,.,.,.,/
SMILES,bIAP activator,mIAP activ,mIAP inh,bIAP inh,hIAP activ,hIAP block,mIAP inh confirm
COc1ccc(NC(=S)N2CCN(S(C)(=O)=O)CC2)cc1,/,.,.,/,.,.,/
Cc1ccc(/C=C2\SC(=S)N(CC3CCCO3)C2=O)o1 (centres undefined),/,.,.,/,.,.,/
S=C(NCCC(c1ccccc1)c1ccccc1)Nc1ccc(Cl)cc1,.,5.91,.,.,.,.,.
CC(C)N1CC(C(=O)Nc2ccccc2)CC1=O (centres undefined),.,.,.,.,.,.,/
Cc1ccc(NC(=O)NC2(C(=O)NCc3ccccc3)CCCCC2)cc1,.,2.75,.,.,.,.,.
Cc1ccccc1NC(=O)Cc1nc(COC(=O)CCOc2ccccc2)cs1,/,.,.,/,.,.,/
COc1ccccc1CNC(=O)c1cc(-c2ccccc2)nn1Cc1cc(C)no1,/,.,.,/,.,.,/
CCOc1ccc(OCCC(=O)NNC(=O)c2ccncc2)cc1,/,.,.,/,.,.,/
COc1ccc(CCNC(=O)c2cc(-c3ccccc3)c(N3CCOCC3)s2)c(OC)c1OC,/,.,.,/,.,.,/
